Measurements reported in ChEMBL document CHEMBL3351721, “Cyclic adenosine 5'-diphosphate ribose analogs without a "southern" ribose inhibit ADP-ribosyl cyclase-hydrolase CD38” (J Med Chem, 2014).

Assays:
[1] = target: T1, ADP-ribosyl cyclase/cyclic ADP-ribose hydrolase 1 (Homo sapiens, UniProt P28907); assay: Drug metabolism assessed as human CD38 catalytic domain-mediated compound hydrolysis at 1 mM by RP-HPLC method; type: ADME; conditions: 1000 µM
T1 sequence (P28907 whole entry): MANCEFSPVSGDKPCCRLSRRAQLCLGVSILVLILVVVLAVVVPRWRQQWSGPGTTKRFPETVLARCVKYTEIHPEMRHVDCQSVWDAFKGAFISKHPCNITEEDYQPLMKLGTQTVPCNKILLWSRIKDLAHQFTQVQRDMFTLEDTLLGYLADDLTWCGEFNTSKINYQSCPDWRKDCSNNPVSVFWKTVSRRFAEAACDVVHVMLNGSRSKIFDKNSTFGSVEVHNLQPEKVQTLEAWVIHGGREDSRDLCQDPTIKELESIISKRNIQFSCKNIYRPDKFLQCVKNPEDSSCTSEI
How it was run: (§1)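 Human CD38 catalytic domain diluted in 20 mM Tris-HCl pH 8 to 4 mg/mL or 1 μg/mL, added to inhibitor (1 mM final) at room temperature; no-enzyme control run in parallel. At time points, aliquots diluted 20-fold in water and analysed by RP-HPLC: isocratic elution, 1 mL/min, ion-pair buffer 0.17% cetrimide and 45% phosphate buffer (pH 6.4) in MeOH, photodiode array detection 210–350 nm.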

[2] = target: T1, ADP-ribosyl cyclase/cyclic ADP-ribose hydrolase 1; assay: Drug metabolism assessed as human CD38 catalytic domain-mediated compound hydrolysis at 1 mM using 1 ug/mL CD38 by RP-HPLC method; type: ADME; conditions: 1000 µM; how it was run: as §1
[3] = target: T1, ADP-ribosyl cyclase/cyclic ADP-ribose hydrolase 1; assay: Drug metabolism assessed as human CD38 catalytic domain-mediated compound hydrolysis at 1 mM using 4 mg/mL CD38 by RP-HPLC method; type: ADME; conditions: 1000 µM; how it was run: as §1
[4] = target: T1, ADP-ribosyl cyclase/cyclic ADP-ribose hydrolase 1; assay: Inhibition of human CD38 catalytic domain assessed as reduction in cADPR hydrolysis incubated for 10 mins by fluorimetric cycling assay
[5] = Retention time of the compound at 1 mM in presence of human CD38 catalytic domain by RP-HPLC method; type: physicochemical; conditions: 1000 µM; how it was run: as §1
[6] = target: T1, ADP-ribosyl cyclase/cyclic ADP-ribose hydrolase 1; assay: Drug metabolism assessed as human CD38 catalytic domain-mediated compound hydrolysis by measuring 8-NH2-N9-butyl-IDPR level at 1 mM by RP-HPLC method; type: ADME; conditions: 1000 µM; how it was run: as §1
[7] = Retention time of the compound using 1 mM 8-NH2-N9-butyl-cIDPR in presence of human CD38 catalytic domain by RP-HPLC method; type: physicochemical; how it was run: as §1
[8] = target: T1, ADP-ribosyl cyclase/cyclic ADP-ribose hydrolase 1; assay: Drug level assessed as human CD38 catalytic domain-mediated compound formation using 1 mM 8-NH2-N9-butyl-cIDPR by RP-HPLC method; type: ADME; how it was run: as §1

Compound	Drug metabolism [1]	Drug metabolism [2]	Drug metabolism [3]	also measured
O=c1c2ncn3c2ncn1[C@@H]1O[C@H](COP(=O)(O)OP(=O)(O)OC[C@H]2O[C@@H]3[C@H](O)[C@@H]2O)[C@@H](O)[C@H]1O	metabolite_detected	metabolite_notdetected	metabolite_detected	IC50 [4]: 276 µM
O=c1c2ncn3c2ncn1[C@@H]1O[C@H](COP(=O)(O)OP(=O)(O)OCCCC3)[C@@H](O)[C@H]1O	metabolite_detected			
O=c1c2nc(Br)n3c2ncn1[C@@H]1O[C@H](COP(=O)(O)OP(=O)(O)OCCCC3)[C@@H](O)[C@H]1O	metabolite_detected			
Nc1nc2c(=O)n3cnc2n1CCCCOP(=O)(O)OP(=O)(O)OC[C@H]1O[C@@H]3[C@H](O)[C@@H]1O		metabolite_notdetected	metabolite_detected	Retention_time [5]: 9.1 min; Drug metabolism [6]: metabolite_detected
Nc1nc2c(=O)[nH]cnc2n1CCCCOP(=O)(O)OP(=O)(O)OC[C@H]1OC(O)[C@H](O)[C@@H]1O (some centres not stated)				Retention_time [7]: 10.6 min; Drug metabolism [8]: metabolite_detected
